# “And” between values parts separate entries of the source, which are not always exact repeats. Identical values can stand only once.
# Tested on: Fibroblast
# Test: Multiplex assay against human fibroblast
# Assay type: toxicity, cell-based
# Settings: 12 h, 1 µM, compound concentration 1 uM
# Summary of the method: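 On a CQ1 microscope at 37°C and 5% CO2, live cells were imaged after compound addition. They had been stained at seeding with Hoechst33342, BioTracker Green Microtubule Cytoskeleton Dye, MitoTracker Red and Annexin V Alexa Fluor 680. CellPathfinder machine-learning gating assigned cells to Hoechst high-intensity objects or normal cells, normal cells to healthy, pyknosed or fragmented nuclei, and pyknosed cells to mitotic or apoptotic. Tubulin, mitochondrial-mass and membrane-permeability phenotypes are per cents of healthy-nucleus cells.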
Compound,Population Apoptotic (%),Population Fragmented Nuclei (%),Population Healthy Nuclei (%),Population Hoechst High Intensity Objects (%),Population Membrane Permeable-Phenotype (%),Population Mitochondria Different-Phenotype (%),Population Mitotic Cells (%),Population Normal (%),Population Pyknosed Nuclei (%),Population Tubulin-Different-Phenotype (%)
N#Cc1c(Oc2cccc(OS(=O)(=O)CCCC(F)(F)F)c2)cccc1C(F)(F)F,51% and 38%,13% and 27%,63% and 48%,2% and 7%,1% and 9%,7%,48% and 61%,97% and 92%,23% and 24%,38% and 59%
Cn1cc(C(=O)OCC2CCN(CCNS(C)(=O)=O)CC2)c2ccccc21,44% and 33%,13% and 21%,71% and 46%,1% and 4%,0% and 9%,3% and 1%,55% and 66%,98% and 95%,14% and 32%,23% and 37%
CN(C)C(=O)Cn1cc(-c2ccc(-c3cncc4ccccc34)cc2)cn1,47% and 32%,–,72% and 46%,0% and 5%,0% and 5%,5% and 2%,52% and 67%,100% and 94%,16% and 20%,31% and 54%
Cc1cccc(NC(=O)CN2CCC(c3ccccn3)CC2)c1.Cl.Cl,47% and 33%,16% and 25%,70% and 55%,4% and 6%,0% and 2%,6% and 5%,52% and 66%,95% and 93%,12% and 19%,34% and 35%

# Same assay, conditions: 12 h, 1 µM, compound concentration 1 uM
row,Compound,Total Cell Count
1,N#Cc1c(Oc2cccc(OS(=O)(=O)CCCC(F)(F)F)c2)cccc1C(F)(F)F,146 and 148
2,Cn1cc(C(=O)OCC2CCN(CCNS(C)(=O)=O)CC2)c2ccccc21,202 and 164
3,CN(C)C(=O)Cn1cc(-c2ccc(-c3cncc4ccccc34)cc2)cn1,139 and 161
4,Cc1cccc(NC(=O)CN2CCC(c3ccccn3)CC2)c1.Cl.Cl,140 and 232

# Same assay, conditions: 12 h, 10 µM, compound concentration 10 uM
Compound,Population Apoptotic (%),Population Fragmented Nuclei (%),Population Healthy Nuclei (%),Population Hoechst High Intensity Objects (%),Population Mitochondria Different-Phenotype (%),Population Mitotic Cells (%),Population Normal (%),Population Pyknosed Nuclei (%),Population Tubulin-Different-Phenotype (%),Total Cell Count
N#Cc1c(Oc2cccc(OS(=O)(=O)CCCC(F)(F)F)c2)cccc1C(F)(F)F,31% and 66%,14% and 42%,59% and 22%,6% and 7%,7% and 3%,68% and 33%,93% and 92%,26% and 35%,36% and 75%,180 and 138
Cn1cc(C(=O)OCC2CCN(CCNS(C)(=O)=O)CC2)c2ccccc21,48% and 25%,29% and 32%,55% and 51%,3% and 5%,9% and 7%,51% and 75%,96% and 94%,14% and 16%,41% and 47%,207 and 184
CN(C)C(=O)Cn1cc(-c2ccc(-c3cncc4ccccc34)cc2)cn1,33%,–,69% and 42%,4% and 9%,12% and 5%,66%,95% and 90%,16%,52% and 81%,113 and 98
Cc1cccc(NC(=O)CN2CCC(c3ccccn3)CC2)c1.Cl.Cl,59% and 34%,–,78% and 30%,10% and 2%,7% and 10%,40% and 65%,89% and 98%,13% and 23%,36% and 56%,229 and 100

# Same assay, conditions: 12 h, 10 µM, compound concentration 10 uM
row,Compound,Population Membrane Permeable-Phenotype (%)
1,Cn1cc(C(=O)OCC2CCN(CCNS(C)(=O)=O)CC2)c2ccccc21,0% and 5%
2,Cc1cccc(NC(=O)CN2CCC(c3ccccn3)CC2)c1.Cl.Cl,1% and 6%

# Same assay, conditions: 24 h, 1 µM, compound concentration 1 uM
Compound,Population Apoptotic (%),Population Fragmented Nuclei (%),Population Healthy Nuclei (%),Population Hoechst High Intensity Objects (%),Population Membrane Permeable-Phenotype (%),Population Mitochondria Different-Phenotype (%),Population Mitotic Cells (%),Population Normal (%),Population Pyknosed Nuclei (%),Population Tubulin-Different-Phenotype (%)
N#Cc1c(Oc2cccc(OS(=O)(=O)CCCC(F)(F)F)c2)cccc1C(F)(F)F,50% and 54%,20% and 33%,62% and 50%,6% and 3%,1% and 5%,4% and 5%,50% and 45%,93% and 96%,17% and 16%,45% and 57%
Cn1cc(C(=O)OCC2CCN(CCNS(C)(=O)=O)CC2)c2ccccc21,31% and 30%,13% and 25%,74% and 47%,5% and 2%,0% and 7%,0% and 6%,68% and 69%,94% and 97%,11% and 26%,23% and 48%
CN(C)C(=O)Cn1cc(-c2ccc(-c3cncc4ccccc34)cc2)cn1,47% and 48%,–,73% and 38%,5%,0% and 7%,3% and 5%,52% and 51%,94%,14% and 20%,37% and 61%
Cc1cccc(NC(=O)CN2CCC(c3ccccn3)CC2)c1.Cl.Cl,50% and 40%,18% and 26%,70% and 53%,2% and 4%,0% and 4%,8% and 6%,50% and 59%,97% and 95%,10% and 19%,25% and 30%

# Same assay, conditions: 24 h, 1 µM, compound concentration 1 uM
row,Compound,Total Cell Count
1,N#Cc1c(Oc2cccc(OS(=O)(=O)CCCC(F)(F)F)c2)cccc1C(F)(F)F,148 and 147
2,Cn1cc(C(=O)OCC2CCN(CCNS(C)(=O)=O)CC2)c2ccccc21,201 and 168
3,CN(C)C(=O)Cn1cc(-c2ccc(-c3cncc4ccccc34)cc2)cn1,137 and 156
4,Cc1cccc(NC(=O)CN2CCC(c3ccccn3)CC2)c1.Cl.Cl,134 and 239

# Same assay, conditions: 24 h, 10 µM, compound concentration 10 uM
Compound,Population Apoptotic (%),Population Healthy Nuclei (%),Population Hoechst High Intensity Objects (%),Population Mitochondria Different-Phenotype (%),Population Mitotic Cells (%),Population Normal (%),Population Pyknosed Nuclei (%),Population Tubulin-Different-Phenotype (%),Total Cell Count,Population Fragmented Nuclei (%)
N#Cc1c(Oc2cccc(OS(=O)(=O)CCCC(F)(F)F)c2)cccc1C(F)(F)F,44% and 61%,59% and 23%,5% and 8%,12% and 22%,55% and 38%,94% and 91%,27% and 36%,43% and 77%,174 and 127,–
Cn1cc(C(=O)OCC2CCN(CCNS(C)(=O)=O)CC2)c2ccccc21,80% and 41%,53% and 43%,5% and 4%,3% and 5%,20% and 58%,94% and 95%,13% and 16%,42% and 52%,201 and 188,33% and 40%
CN(C)C(=O)Cn1cc(-c2ccc(-c3cncc4ccccc34)cc2)cn1,50% and 41%,62% and 43%,8% and 5%,12% and 8%,50% and 58%,91% and 94%,17% and 15%,59% and 85%,113 and 85,20% and 41%
Cc1cccc(NC(=O)CN2CCC(c3ccccn3)CC2)c1.Cl.Cl,64% and 42%,81% and 34%,7% and 0%,11%,35% and 57%,92% and 100%,–,38% and 50%,217 and 105,–

# Same assay, conditions: 24 h, 10 µM, compound concentration 10 uM
row,Compound,Population Membrane Permeable-Phenotype (%)
1,Cn1cc(C(=O)OCC2CCN(CCNS(C)(=O)=O)CC2)c2ccccc21,0% and 3%
2,CN(C)C(=O)Cn1cc(-c2ccc(-c3cncc4ccccc34)cc2)cn1,0% and 11%
3,Cc1cccc(NC(=O)CN2CCC(c3ccccn3)CC2)c1.Cl.Cl,0% and 11%

# Same assay, conditions: 48 h, 1 µM, compound concentration 1 uM
Compound,Population Apoptotic (%),Population Fragmented Nuclei (%),Population Healthy Nuclei (%),Population Hoechst High Intensity Objects (%),Population Mitochondria Different-Phenotype (%),Population Mitotic Cells (%),Population Normal (%),Population Pyknosed Nuclei (%),Population Tubulin-Different-Phenotype (%),Total Cell Count
N#Cc1c(Oc2cccc(OS(=O)(=O)CCCC(F)(F)F)c2)cccc1C(F)(F)F,60% and 38%,18% and 26%,66% and 59%,7% and 5%,5% and 2%,40% and 61%,92% and 94%,14%,42% and 56%,145 and 133
Cn1cc(C(=O)OCC2CCN(CCNS(C)(=O)=O)CC2)c2ccccc21,54% and 52%,14% and 33%,72% and 54%,5% and 4%,1% and 2%,45% and 47%,94% and 95%,12%,23% and 43%,197 and 177
CN(C)C(=O)Cn1cc(-c2ccc(-c3cncc4ccccc34)cc2)cn1,76% and 44%,21% and 36%,65% and 40%,6% and 7%,8% and 7%,23% and 55%,93% and 92%,12% and 22%,57% and 77%,144 and 141
Cc1cccc(NC(=O)CN2CCC(c3ccccn3)CC2)c1.Cl.Cl,80% and 60%,25% and 31%,63% and 55%,3%,3%,20% and 39%,96%,11% and 12%,28% and 35%,138 and 229

# Same assay, conditions: 48 h, 1 µM, compound concentration 1 uM
row,Compound,Population Membrane Permeable-Phenotype (%)
1,Cn1cc(C(=O)OCC2CCN(CCNS(C)(=O)=O)CC2)c2ccccc21,0% and 5%
2,CN(C)C(=O)Cn1cc(-c2ccc(-c3cncc4ccccc34)cc2)cn1,3% and 5%
3,Cc1cccc(NC(=O)CN2CCC(c3ccccn3)CC2)c1.Cl.Cl,1% and 4%

# Same assay, conditions: 48 h, 10 µM, compound concentration 10 uM
Compound,Population Apoptotic (%),Population Fragmented Nuclei (%),Population Healthy Nuclei (%),Population Hoechst High Intensity Objects (%),Population Mitochondria Different-Phenotype (%),Population Mitotic Cells (%),Population Normal (%),Population Pyknosed Nuclei (%),Population Tubulin-Different-Phenotype (%),Total Cell Count
N#Cc1c(Oc2cccc(OS(=O)(=O)CCCC(F)(F)F)c2)cccc1C(F)(F)F,52% and 59%,20% and 43%,54% and 31%,9% and 2%,12% and 15%,47% and 40%,90% and 97%,24% and 25%,47% and 89%,172 and 150
Cn1cc(C(=O)OCC2CCN(CCNS(C)(=O)=O)CC2)c2ccccc21,68% and 50%,28% and 40%,58% and 46%,9% and 6%,9% and 8%,32% and 50%,90% and 93%,13% and 12%,49% and 60%,199 and 190
CN(C)C(=O)Cn1cc(-c2ccc(-c3cncc4ccccc34)cc2)cn1,–,24% and 47%,54% and 44%,9% and 0%,20% and 13%,–,90% and 99%,20% and 7%,55% and 73%,117 and 102
Cc1cccc(NC(=O)CN2CCC(c3ccccn3)CC2)c1.Cl.Cl,76% and 28%,–,75% and 39%,7% and 1%,–,–,92% and 98%,7% and 6%,44% and 61%,238 and 109

# Same assay, conditions: 48 h, 10 µM, compound concentration 10 uM
row,Compound,Population Membrane Permeable-Phenotype (%)
1,Cn1cc(C(=O)OCC2CCN(CCNS(C)(=O)=O)CC2)c2ccccc21,0% and 2%
2,CN(C)C(=O)Cn1cc(-c2ccc(-c3cncc4ccccc34)cc2)cn1,0% and 8%
3,Cc1cccc(NC(=O)CN2CCC(c3ccccn3)CC2)c1.Cl.Cl,2%

# — ChEMBL document CHEMBL5724801, “EUbOPEN Chemogenomics Library - Multiplex” (2024)
